# Assay results pooled from the literature.
# pIC50: −log10 of the molar value.
# Observed: DPPH scavenging
SMILES,method,time,endpoint,value
CCN(CC)c1ccc(/C=N/c2ccccc2F)c(O)c1,,,pIC50,4.42
O=C1O[C@H]([C@@H](O)CO)C(O)=C1O,absorbance,30 min,pIC50,4.91
Cc1c(C)c2c(c(C)c1O)CCC(C)(C(=O)O)O2 (stereo not shown),,,pIC50,3.66
Oc1cc(O)c2c(c1)O[C@H](c1ccc(O)c(O)c1)[C@@H](O)C2,,,pIC50,4.51
Clc1ccc(/C=N/N=C/c2ccc(Cl)cc2)cc1,,,pIC50,< 2.52
Cc1cc(C(C)(C)C)c(O)c(C(C)(C)C)c1,absorbance,30 min,IC50,69 µg/mL
O=[N+]([O-])c1ccccc1/C=N/N=C/c1ccccc1[N+](=O)[O-],,,pIC50,2.53
CCN(CC)c1ccc(/C=N/c2ccccc2Br)c(O)c1,,,pIC50,4.39
O=C1O[C@H]([C@@H](O)CO)C(O)=C1O,,,pIC50,3.46
Fc1ccccc1/C=N/N=C/c1ccccc1F,,,pIC50,2.55
